NPY-Y2 PAM-ag: potentiates or activates human NPY-Y2 receptor; activation, % at 3.6 µM; cells expressing NPY-Y2, potentiator/agonist read-out; 220,000 compounds, 0.45% hits; in the data active = activation above about 27%;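 note: cells stimulated with NPY near EC25 plus isoproterenol at EC100; 0% = vehicle plus submaximal agonist and 100% = vehicle plus saturating agonist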
Target sequence (P49146 whole entry, looked up): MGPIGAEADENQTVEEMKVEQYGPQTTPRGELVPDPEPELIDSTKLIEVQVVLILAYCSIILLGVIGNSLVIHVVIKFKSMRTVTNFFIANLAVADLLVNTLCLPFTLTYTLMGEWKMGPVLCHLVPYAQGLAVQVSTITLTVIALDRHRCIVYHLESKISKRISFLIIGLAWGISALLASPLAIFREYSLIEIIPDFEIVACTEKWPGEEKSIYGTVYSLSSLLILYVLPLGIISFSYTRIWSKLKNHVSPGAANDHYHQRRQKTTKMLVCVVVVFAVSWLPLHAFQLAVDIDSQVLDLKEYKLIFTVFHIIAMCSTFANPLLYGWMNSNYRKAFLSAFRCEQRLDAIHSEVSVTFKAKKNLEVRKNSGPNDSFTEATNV
EP2 modulator: modulates human prostaglandin E2 receptor EP2 signaling. P43116. EP2-expressing cells, cAMP HTRF FRET, PGE2 co-stimulation. induction, % at 25 µM. 260,000 compounds, 0.83% hits;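 active = compounds whose cAMP rise, as percent of the full-agonist control response, exceeds 60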;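 note: rat C6 glioma line stably carrying human EP2 under a CMV promoter; the protocol text gives 20 µM as final concentration; 100% = response of wells given 1 µM PGE2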
Target sequence (P43116 whole entry, looked up): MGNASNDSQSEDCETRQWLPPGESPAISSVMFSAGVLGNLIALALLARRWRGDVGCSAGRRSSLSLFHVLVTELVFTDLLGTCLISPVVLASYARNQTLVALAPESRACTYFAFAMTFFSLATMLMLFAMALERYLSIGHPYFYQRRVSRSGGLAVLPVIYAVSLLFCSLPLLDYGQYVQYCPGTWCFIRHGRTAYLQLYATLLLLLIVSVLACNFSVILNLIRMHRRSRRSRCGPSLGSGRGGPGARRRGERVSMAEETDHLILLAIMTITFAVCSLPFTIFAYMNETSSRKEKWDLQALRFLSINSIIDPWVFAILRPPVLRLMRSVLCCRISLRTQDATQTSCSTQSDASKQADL
EP2 antag: EP2 receptor (human) inhibition; AID 1422; C6 glioma cells expressing human EP2, cAMP TR-FRET; cells stimulated with saturating PGE2; 260,000 compounds, 0.52% hits; inhibition, % at 25 µM;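 active = percent inhibition above 40 after rounding to a whole number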;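 note: rat C6 glioma host cells with rolipram phosphodiesterase inhibitor present; the protocol text gives 20 µM as final concentration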
NPY-Y1 antag: antagonists of human neuropeptide Y receptor Y1 | P25929 | HEK293-CNG Y1 cells, membrane potential fluorescence; NPY at EC95, then isoproterenol | inhibition, % at 3.6 µM | 200,000 compounds, 1% hits | AID 1040;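 active = inhibition above the campaign mean inhibition of all tested compounds plus 3 SD, cut at about 20% in these data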;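 note: 0% = DMSO wells given NPY plus isoproterenol and 100% = isoproterenol alone without NPY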
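Test system: HEK293 cells co-expressing NPY Y1 receptor and cyclic-nucleotide gated channel; Also added: NPY (25 nM), isoproterenol (1 µM), Ro 20-1724 (25 µM); Compound dosing: one concentration, 3.6 µM, in 0.4% DMSO; Timing: dye 3 h, compound 60 min room temperature, stimulation 45 min; Technique: Membrane-potential fluorescent dye readout.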
NPY-Y1 PAM-ag: potentiators or agonists of human neuropeptide Y receptor Y1 | activation, % at 3.6 µM | 220,000 compounds, 0.37% hits | P25929 | NPY-Y1 expressing cells, potentiator/agonist activation; in the data active = activation above about 33%, passing the limit was not always enough;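 note: cells stimulated with NPY at EC10 then isoproterenol at EC100; 0% = low agonist plus stimulus and 100% = saturating agonist plus stimulus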
NPY-Y2 antag: antagonists of human neuropeptide Y receptor Y2 | NPY-Y2 expressing cells, antagonist mode | 140,000 compounds, 0.99% hits | P49146 | inhibition, % at 2.7 µM;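 note: 0% = vehicle with agonist challenge and 100% = reference antagonist with challenge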
NPY1 antag conf: confirmation of human neuropeptide Y receptor Y1 antagonists | shares compounds with NPY-Y1 antag | HEK293-CNG NPY-Y1, membrane potential fluorescence, cAMP; NPY challenge against isoproterenol-raised cAMP | inhibition, % at 3.6 µM | 1,200 compounds, 21% hits | AID 1254; in the data active = inhibition above about 20%;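 note: 0% = vehicle with agonist plus stimulus and 100% = stimulus alone without agonist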
NPY2 antag ctr: counter-screen for NPY-Y1 antagonists: human NPY-Y2 antagonism; shares compounds with NPY-Y1 antag; HEK293 NPY-Y2 CNG membrane potential fluorescence; cells given NPY, then isoproterenol; inhibition, % at 3.6 µM; 1,200 compounds, 28% hits; AID 1255;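 note: 0% = DMSO with agonist challenge and 100% = reference antagonist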
* hit, by the source's call; / = no result shown. Most compounds without a hit are left out; they make up all but 2.8% or so of the library. Cut-off read from the data, not from the text of the source, unless noted: active = inhibition above about 17%; inactive = the rest.

SMILES | NPY-Y2 PAM-ag | EP2 modulator | EP2 antag | NPY-Y1 antag | NPY-Y1 PAM-ag | NPY-Y2 antag | NPY1 antag conf | NPY2 antag ctr
COc1cccc(NC(=O)CSc2nnc(-c3ccncc3)n2-c2ccccc2OC)c1 | / | -24 | 6 | / | / | / | / | /
CCCCN1C(=O)C2C3C=CC(C2C1=O)C1C2C(=O)N(CCCC)C(=O)C2C31 (stereo not drawn) | 11 | 0 | 4 | -3 | 9 | 2 | / | /
COc1ccc([C@@H]2C[C@H](C(=O)NC(C)c3ccccc3)N(C)S(=O)(=O)N2)cc1OC (stereo partly drawn) | / | -11 | / | / | / | / | / | /
CC1CCN(C(=O)CSc2nc3ccccc3c(=O)n2Cc2ccc3c(c2)OCO3)CC1 | -20 | 0 | 2 | 21* | -43 | 12 | 4 | 6
COc1ccc(-n2cc(CNC3CCN(C)CC3)c(-c3cccc(F)c3)n2)cc1 | -41 | -5 | 4 | 22* | -20 | / | 17 | 24*
CCn1c(CN2CCc3c(nc(N4CCCCC4)[nH]c3=O)C2)nc2ccccc21 | / | -6 | / | / | / | / | / | /
CC1CCCCC1NC(=O)CN1C(=O)CSc2cc(S(=O)(=O)N3CCCCCC3)ccc21 (stereo not drawn) | -11 | -5 | 8 | 31* | -34 | 16 | 6 | 6
Cc1cccc(CC2CC(=O)N(c3nc4ccccc4s3)C2=O)c1 (stereo not drawn) | -7 | -18 | 6 | 12 | -7 | / | / | /
COc1cccc(NC(=O)c2cc3sccc3n2C)c1 | / | -41 | 13 | / | / | / | / | /
N#CC(C#N)C(c1ccsc1)c1c(-c2ccccc2)[nH][nH]c1=O (stereo not drawn) | 8 | -9 | 23 | 24* | -17 | 10 | 34* | 34*
O=C(CSc1cccc2cccnc12)N/N=C/c1ccc(O)cc1 | 4 | -50 | 8 | / | -11 | / | / | /
Cc1nn2c(NCc3ccncc3)c3c(nc2c1-c1ccc(F)cc1)CCC3 | / | -41 | / | / | / | / | / | /
CCOC(=O)CSc1n[nH]c(CNc2ccc(C)cc2)n1 | / | -14 | 12 | / | / | / | / | /
CCOC(=O)c1sc(NC(NC(=O)c2ccco2)(C(=O)OC)C(F)(F)F)nc1C (stereo not drawn) | -13 | 9 | 15 | 32* | 2 | 5 | 8 | 13
COc1ccccc1Nc1nc(N)nc(CN2CCC(Cc3ccccc3)CC2)n1 | -21 | 5 | 7 | 25* | -23 | 12 | 14 | 22*
O=C(CN1C(=O)C2CC=CCC2C1=O)Nc1nnc(SCc2c(Cl)cccc2Cl)s1 (stereo not drawn) | 6 | 23 | 10 | 3 | -1 | 5 | / | /
O=C(COC(=O)COc1ccc2ccccc2c1)NCC(F)(F)F | -32 | -25 | 5 | 29* | -50 | / | 18 | 13
O=C(c1cnc2c(c1)COc1ccc(Cl)cc1-2)c1ccccc1O | -16 | -12 | 3 | 22* | -48 | 4 | 10 | 13
Cc1ccc(C)c(C(=O)CN2C3=NCCCN3c3ccccc32)c1 | -2 | 13 | 14 | 26* | -5 | 8 | 11 | 12
COc1ccccc1NC(=O)Cc1noc(CSc2cc(C)c3ccccc3n2)n1 | -18 | 29 | 4 | 20* | -27 | 13 | 9 | 7
COc1ccc(C(=O)Nc2ccccc2C(=O)NCc2ccco2)cc1OC | 3 | 18 | 13 | -2 | -6 | 3 | / | /
COC(=O)CSc1nc(-c2ccccc2)nc2ccc(F)cc12 | 2 | 36 | 4 | 4 | -16 | -1 | / | /
Cc1ccc(OCC(O)Cn2c(=N)n(CCN3CCOCC3)c3ccccc32)cc1 (stereo not drawn) | -1 | -20 | 14 | 17 | 3 | 5 | / | /
Cc1ccc(S(=O)(=O)CCCOC(=O)Nc2cccnc2)cc1 | / | -4 | 18 | / | / | / | / | /
Cc1ccc2c(=O)c(C(=O)NC3CCCC3)c[nH]c2c1 | / | -76 | 6 | / | / | / | / | /
SMILES | NPY-Y2 PAM-ag | EP2 modulator | EP2 antag | NPY-Y1 antag | NPY-Y1 PAM-ag | NPY-Y2 antag | NPY1 antag conf | NPY2 antag ctr
COc1ccc(C2=NOC(C(=O)NCc3cccs3)C2)cc1OC (stereo not drawn) | -11 | 3 | 9 | 23* | -5 | 7 | 8 | 9
Cc1cc(C)n(C(=O)CNC(=O)Cc2ccccc2)n1 | 11 | -95 | 8 | -12 | 1 | -2 | / | /
Cc1ccc2cc(CN(Cc3ccc4c(c3)OCO4)Cc3nnnn3Cc3ccccc3)c(=O)[nH]c2c1 | / | 20 | 12 | / | / | / | / | /
CCC(C)NC(=O)CSc1nnc(-c2ccccn2)n1-c1ccc(OC)cc1 (stereo not drawn) | / | 3 | 12 | / | / | / | / | /
CCCCC(CCC(=O)Nc1ccccc1C(=O)OCC)C(=O)O (stereo not drawn) | -64 | 6 | 11 | 23* | -16 | 11 | 11 | 13
FC(F)(F)c1cc(-c2ccco2)nc(-n2nc(C(F)(F)F)cc2C2CC2)n1 | -5 | 27 | 4 | 21* | -31 | 17 | 14 | 10
COc1cc(C2C(C#N)=C(N)Oc3cc4c(cc32)OCO4)cc(OC)c1OC (stereo not drawn) | -26 | 33 | 0 | 22* | -1 | / | 5 | 13
Cc1cccc(NC(=O)c2cc(-c3ccccn3)nc3ccccc23)c1C | -59 | 6 | 13 | 39* | -122 | / | 25* | 23*
C=CCNC(=S)N/N=C/c1ccc(C(C)(C)C)cc1 | -34 | 30 | 4 | 23* | -28 | / | 11 | 6
CN(c1cccc(NC(=O)c2ccc(N(C)S(=O)(=O)c3ccccc3)cc2)c1)S(C)(=O)=O | -7 | -83 | 14 | 41* | 9 | / | 1 | 1
Cn1c(SCC(=O)Nc2ccc(Cl)cc2)nnc1-c1ccncc1 | / | -23 | 5 | / | / | / | / | /
Fc1ccc2nc(C3CCCCN3Cc3nc(CC4CC4)no3)[nH]c2c1 (stereo not drawn) | -6 | -22 | 2 | 39* | -15 | / | 9 | 11
COCCCNc1nc(SCc2ccccc2)nc2sc3c(c12)CCC3 | -23 | 22 | 4 | 21* | -71 | 2 | 30* | 46*
Cc1ccc(NC(=S)NCCN(C2CCCCC2)C2CCCC2)cc1C | -2 | -19 | 10 | 28* | -12 | / | 8 | 13
Cc1cccc(C(C)(C)C)c1OCCCCN1CCCC1 | -17 | -12 | 24 | 21* | -23 | 9 | 10 | 15
CC(C)(SC(=S)N1CCCCCC1)C(=O)O | 7 | 32 | 9 | 3 | -8 | / | / | /
Clc1ccccc1CSc1cc2c(nn1)-c1ccccc1CC2 | -10 | 3 | / | 23* | -11 | 12 | 4 | 8
CCN1CCc2c(C#N)c(NCc3ccccc3)nc(N(CC)CC)c2C1 | -21 | 13 | 3 | 34* | -38 | 13 | 11 | 28*

Compound activity deposited in PubChem by several laboratories.
